Assay outcomes (PubChem BioAssay)
KCNK3 inh – human KCNK3 channel inhibition, primary screen | O14649 | 340,000 tested, 0.84% active | AID 602410 | CHO-KCNK3 thallium flux, FluxOR fluorescence; active compounds read low | B-score at 10 µM;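 active = B-score under library mean minus 4 SD, starting fluorescence ratio at most library mean plus 5 SD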;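 note: more negative B-score means stronger inhibition of thallium flux through KCNK3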
Target sequence (O14649 whole entry, looked up): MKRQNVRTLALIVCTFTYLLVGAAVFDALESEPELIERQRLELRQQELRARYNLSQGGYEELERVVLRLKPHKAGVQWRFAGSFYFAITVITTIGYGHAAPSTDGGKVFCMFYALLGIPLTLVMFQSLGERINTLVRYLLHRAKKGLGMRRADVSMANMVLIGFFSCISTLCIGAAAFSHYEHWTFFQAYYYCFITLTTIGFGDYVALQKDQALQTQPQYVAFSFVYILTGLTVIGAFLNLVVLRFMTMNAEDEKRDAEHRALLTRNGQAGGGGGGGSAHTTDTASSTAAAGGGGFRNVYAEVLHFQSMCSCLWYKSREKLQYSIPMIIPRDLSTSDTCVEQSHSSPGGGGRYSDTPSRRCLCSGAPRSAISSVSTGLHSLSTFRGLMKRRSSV
KCNK9 block – blocks the human KCNK9 two-pore domain potassium channel; B-score at 10 µM; Q9NPC2; HEK293 KCNK9, FluxOR thallium flux fluorescence; active compounds read low; AID 488922; 310,000 tested, 1.2% active;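 active = ratio B-score over 3 SD below the library mean, with starting fluorescence within 5 SD of its mean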;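 note: negative B-score means less thallium flux so channel inhibition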
hERG protect – hERG (human) protection from proarrhythmic block | activation (rescue from dofetilide block), less the hit threshold, % at 10 µM | Q12809 | CHO-hERG, FluxOR thallium flux, dofetilide IC70 present | AID 1511 | 310,000 tested, 0.51% active;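 active = activation above the mean of controls blocked by dofetilide plus 5 SD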;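 note: thallium influx through hERG after potassium depolarization seen as dye fluorescence rise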
KCNQ1 act – human KCNQ1 channel potentiation or activation | CHO-K1 KCNQ1, thallium flux FluxOR fluorescence; active compounds read high | B-score at 10 µM | 310,000 tested, 0.35% active | AID 2648;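 active = fluorescence ratio B-score, a plate-corrected score, at least three library SD, with initial intensity B-score within 5 SD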
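Test system: CHO-K1 cells stably expressing KCNQ1 / Medium: assay buffer / Also added: depolarizing K+/Tl+ stimulus, K2SO4 and Tl2SO4 each 12.5 mM in 5x stock / Incubation: 90 min dye loading and 20 min compound exposure, both at room temperature / Signal: thallium influx via FluxOR fluorescence, kinetic imaging / Evaluation: B score of baseline-normalized fluorescence ratio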
PHOSPHO1 block – inhibitors of human PHOSPHO1 phosphatase; inhibition, % at 13.3 µM; recombinant PHOSPHO1, absorbance phosphatase assay; 290,000 tested, 1.1% active; in the data active = inhibition above about 60%
KCNQ1 inh – inhibitors of human KCNQ1 potassium channel; CHO-K1 KCNQ1, FluxOR thallium flux fluorescence; active compounds read high; B-score at 10 µM; 310,000 tested, 1.3% active;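 active = compounds whose thallium flux B-score, printed positive for inhibition, exceeds three library SD while starting fluorescence stays within three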;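 note: channel opened by potassium depolarization with thallium stimulus after 20 min compound exposure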
* = called active by the depositor; i = inactive; . = not tested or not shown. Rows were chosen to be rich in hits. Some 4% of all compounds tested hit in one or more screens of this group.

SMILES	KCNK3 inh	KCNK9 block	hERG protect	KCNQ1 act	PHOSPHO1 block	KCNQ1 inh
COc1cc(C)c(C)cc1S(=O)(=O)N1CCN(Cc2ccccc2)CC1	i	i	-7.0	i	25.3	i
CCCOn1c(OCC(C)C)nc2ccccc2c1=O	i	i	-2.9	i	0.5	i
CCc1ccc(N2CSC3=C(C#N)C(c4cccs4)CC(=O)N3C2)cc1 (stereo unspecified)	i	i	-13.6	i	72.6*	i
Cc1cc(C)n(-c2nnc(C)n2/N=C/c2ccccc2OCc2ccccc2Cl)n1	i	-7.06*	-20.2	i	-10.4	i
CCC(=NN=C(CC)c1ccccc1O)c1ccccc1O	-9.89*	.	.	.	.	.
Oc1ccc(CN2CCCc3ccccc32)c2cccnc12	i	i	-2.8	i	74.4*	i
O=[N+]([O-])c1ccccc1OCCNCc1ccccc1	i	i	7.2*	i	8.5	i
O=C(CSc1ccccc1)Nc1nnc(COc2ccc(Cl)cc2)s1	i	i	-4.7	i	77.6*	i
CC#CC[N+](C)(C)CCCCCCCCCCCC	i	i	-22.8	i	-4.9	6*
Cc1cc(C)n2nc(C(=O)OCC(=O)N3CCC3)nc2n1	i	i	5.3*	i	26.7	i
CCOC(=O)N1CCN(C(=S)NC(=O)C2CCCC2)CC1	i	i	-7.4	i	19.9	i
Oc1cccc2c(NC(=S)Nc3ccc(SC(F)F)cc3)cccc12	i	i	-10.7	i	-2.2	11*
Cc1nc2c(-c3ccc(F)cc3)c(C)nn2c(C)c1CCC(=O)N1CCN(c2ccccc2)CC1	i	i	-7.9	i	4.3	i
CCCCOc1ccccc1N	i	i	5.9*	i	1.5	i
CN(C)c1ccc(NC(=O)c2cccc(N3C(=O)CCC3=O)c2)cc1	i	i	0.6	i	65.6*	i
COc1ccc(C2=NOC(Cn3nc(-c4ccccc4)cc3C(=O)NCc3ccco3)C2)cc1 (stereo unspecified)	i	.	.	.	.	.
Clc1ccc(-c2csc(Nc3ccccc3)[n+]2Cc2ccco2)c(Cl)c1	i	-7.3*	-19.6	i	-43.4	i
Cc1cc(C(F)(F)F)nn1Cc1n[nH]c(=S)n1-c1ccc(F)cc1	i	i	-5.0	i	-4.0	i
COc1cc(NC(=O)c2noc(C)c2[N+](=O)[O-])c(OC)cc1Cl	i	i	-8.2	i	63.6*	i
O=C(CN(C(=O)CNC(=O)c1cccs1)c1ccccc1)NC1CCCCC1	i	i	-2.8	i	-2.2	i
COc1ccccc1C1CC(c2ccc(Cl)cc2Cl)Nc2nc(N)nn21 (stereo unspecified)	i	i	-9.5	i	-8.8	i
COc1ccc(C(CNC(=O)CN2C(=O)NC(C)(c3ccc4ccccc4c3)C2=O)N2CCCC2)cc1 (stereo unspecified)	i	.	.	.	.	.
O=C(COc1ccc(Cl)cc1)NNC(=O)C(=O)NC1CCCCC1	i	i	15.1*	11*	4.5	i
CC(NC(=O)CCNS(=O)(=O)c1ccc2c(c1)oc(=O)n2C)c1ccccc1 (stereo unspecified)	i	i	-10.8	i	22.4	i
c1cncc(-c2nnc(-c3cccnc3)nn2)c1	i	i	3.9	i	66.0*	i
SMILES	KCNK3 inh	KCNK9 block	hERG protect	KCNQ1 act	PHOSPHO1 block	KCNQ1 inh
O=C(CSc1nnc(COc2ccccc2)n1Cc1ccco1)c1ccc(F)cc1	i	i	-9.4	i	77.5*	i
Cc1cc(C(=O)NC2CC(C)(C)Cc3c2cnn3-c2ccc(F)cc2)no1 (stereo unspecified)	i	i	-12.7	i	23.3	i
NC(=O)C1(NC(=O)[C@@H]2CC3(CC(c4cccc(NC(=O)[C@@H]5CCC(=O)N5)c4)=NO3)CN2C(=O)Cc2ccc(C(F)(F)F)cc2)CC1 (stereo partly specified)	i	i	-6.4	i	47.3	i
COc1ccc(/C=N/NC(=O)C2c3ccccc3-c3ccccc32)cc1	i	i	-2.4	i	-5.8	i
O=C(N/N=C/c1cc(Cl)cc(Cl)c1O)c1ccncc1	i	i	-11.6	i	-23.1	7*
CN=C(C)c1c(O)c2ccccc2oc1=O	i	i	4.9*	i	1.7	i
CC1=CCC(C(=O)O)C(C(=O)Nc2ccc(-c3nc4ccc(C)cc4s3)cc2)C1 (stereo unspecified)	i	i	-17.9	i	35.8	i
Cc1ccc(C(=O)N(C)CC(=O)Nc2ccc(Cl)c(C(F)(F)F)c2)cc1S(=O)(=O)N1CCCCC1	-10.9*	.	.	.	.	.
CC(C)C(=O)Nc1sc2c(c1-c1nc3ccccc3[nH]1)CCCC2	i	i	-5.0	i	103.6*	i
CC(C)OCC(O)CN1CCN(CCN2C(=O)c3cccc4cccc(c34)C2=O)CC1 (stereo unspecified)	i	i	-5.5	i	11.9	i
O=C1OC(N2CCN(c3ccccn3)CC2)c2ccccc21 (stereo unspecified)	i	i	-3.1	i	-3.4	i
Cc1ccc(-c2onc(C)c2C)cc1S(=O)(=O)N1CC(C)Oc2ccccc21 (stereo unspecified)	i	-8.06*	-11.4	i	29.3	i
Nc1c(-c2ccccc2Cl)cnn1-c1cccc([N+](=O)[O-])c1	i	-7.62*	-11.6	i	-8.3	i
COC(=O)C1=C(C)N(C)C(=O)NC1c1cccc2ccccc12 (stereo unspecified)	i	i	-11.9	i	35.7	i
Cc1cccc(-n2c(CNC(=O)c3ccc(S(=O)(=O)N4CCCC4)cc3)n[nH]c2=S)c1	i	i	0.9	i	80.3*	i
O=C(CS(=O)(=O)c1ccccc1)Nc1nc(-c2ccccc2)cs1	i	i	-10.5	i	9.7	i
Cn1c(SCc2ccc(F)cc2Cl)nc2ccccc2c1=O	-8.86*	.	.	.	.	.
Cn1c(=O)oc2cc(S(=O)(=O)NCCCN3CCCC3=O)ccc21	i	i	-1.9	i	10.8	i
CCN(CC)CCNS(=O)(=O)c1ccc(OC)c(Br)c1	i	i	-7.4	i	92.7*	i
COC(=O)c1cccc(NC(=O)CN2CCOCC2)c1	i	i	-2.3	i	-11.6	i
O=C(CSc1ncn[nH]1)N1N=C2/C(=C/c3ccco3)CCCC2C1c1ccco1 (stereo unspecified)	i	i	-7.8	i	87.4*	i
Cc1onc(-c2ccccc2Cl)c1C(=O)Nc1nnc(-c2ccc(Br)cc2)s1	i	i	-11.1	i	-18.1	8*
Cc1cccc(C)c1OCCCCc1c(C)n[nH]c1C	i	-8.03*	-24.4	i	11.7	i
CC(NC(=O)NC(=O)c1cccc([N+](=O)[O-])c1)C1CC1 (stereo unspecified)	i	i	-11.7	i	75.4*	i
CCC1CCCCN1C(=O)/C=C/c1ccc2c(c1)OCO2 (stereo unspecified)	i	i	-0.6	i	34.0	i
Cc1nc(SCc2ccccc2C#N)n[nH]1	i	i	-6.5	i	2.8	i
